Measurements reported in ChEMBL document CHEMBL4196066, “Design and synthesis of furyl/thineyl pyrroloquinolones based on natural alkaloid perlolyrine, lead to the discovery of potent and selective PDE5 inhibitors” (Eur J Med Chem, 2018).

Key:
Oryctolagus cuniculus = assay: Vasorelaxant activity in iv dosed New Zealand rabbit assessed as induction of ICP change in response to electrically pelvic nerve stimulation administered as bolus dose; format: functional
[1] = molecular target: cGMP-specific 3',5'-cyclic phosphodiesterase (Homo sapiens, UniProt O76074); assay: Inhibition of N-terminal GST-tagged full length recombinant human PDE5A1 catalytic domain expressed in Baculovirus infected Sf9 insect cells using FAM-cGMP as substrate after 1 hr by fluorescence polarization assay
[2] = molecular target: cGMP-dependent 3',5'-cyclic phosphodiesterase (Homo sapiens) (UniProt O00408); assay: Inhibition of N-terminal FLAG-tagged human PDE2A1 (2 to 941 residues) expressed in Baculovirus infected Sf9 insect cells at 6 uM using FAM-cAMP as substrate after 1 hr by fluorescence polarization assay relative to control
[3] = molecular target: cGMP-inhibited 3',5'-cyclic phosphodiesterase 3B (Homo sapiens) (UniProt Q13370); assay: Inhibition of N-terminal GST-tagged recombinant human PDE3B (592 end residues) expressed in Baculovirus infected Sf9 insect cells at 6 uM using FAM-cAMP as substrate after 1 hr by fluorescence polarization assay relative to control
Homo sapiens [4] = species: Homo sapiens; assay: Selectivity ratio of IC50 for N-terminal GST-tagged recombinant human PDE3B (592 end residues) to IC50 for N-terminal GST-tagged full length recombinant human PDE5A1 catalytic domain
Homo sapiens [5] = species: Homo sapiens; assay: Selectivity ratio of IC50 for N-terminal GST-tagged full length recombinant human PDE4A1A to IC50 for N-terminal GST-tagged full length recombinant human PDE5A1 catalytic domain
Thoracic aorta = assay: Vasorelaxant activity in norepinephrine-pretreated New Zealand rabbit thoracic aorta assessed as increase in aortic relaxation at 1 uM measured after 15 mins relative to control; format: functional, Oryctolagus cuniculus; design: scale not given: the % may be the effect or the level left
Outline: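 Thoracic aortic rings from New Zealand white rabbits were held in Krebs buffer at 2 g resting tension (0%) and equilibrated 2 h. Rings were contracted to maximum with 1 µM norepinephrine (100%). Compounds were added cumulatively at 15 min intervals, with tension recorded 15 min after each dose. Relaxation % = (max − recorded)/(max − 2 g) × 100; n = 1–2 rings.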

Homo sapiens [6] = species: Homo sapiens; assay: Selectivity ratio of IC50 for N-terminal GST-tagged full length recombinant human PDE6C to IC50 for N-terminal GST-tagged full length recombinant human PDE5A1 catalytic domain
Homo sapiens [7] = species: Homo sapiens; assay: Selectivity ratio of IC50 for N-terminal FLAG-tagged human PDE2A1 (2 to 941 residues) to IC50 for N-terminal GST-tagged full length recombinant human PDE5A1 catalytic domain
Homo sapiens [8] = species: Homo sapiens; assay: Selectivity ratio of IC50 for N-terminal GST-tagged full length recombinant human PDE1A to IC50 for N-terminal GST-tagged full length recombinant human PDE5A1 catalytic domain
[9] = molecular target: Dual specificity calcium/calmodulin-dependent 3',5'-cyclic nucleotide phosphodiesterase 1A (Homo sapiens) (UniProt P54750); assay: Inhibition of N-terminal GST-tagged full length recombinant human PDE1A expressed in Baculovirus infected Sf9 insect cells at 6 uM using FAM-cAMP as substrate after 1 hr by fluorescence polarization assay relative to control
[10] = molecular target: 3',5'-cyclic-AMP phosphodiesterase 4A (Homo sapiens) (UniProt P27815); assay: Inhibition of N-terminal GST-tagged full length recombinant human PDE4A1A expressed in Baculovirus infected Sf9 insect cells at 1.5 uM using FAM-cAMP as substrate after 1 hr by fluorescence polarization assay relative to control
[11] = molecular target: Cone cGMP-specific 3',5'-cyclic phosphodiesterase subunit alpha' (Homo sapiens, UniProt P51160); assay: Inhibition of N-terminal GST-tagged full length recombinant human PDE6C expressed in Baculovirus infected Sf9 insect cells using […] as substrate after 1 hr by fluorescence polarization assay
[12] = molecular target: 3',5'-cyclic-AMP phosphodiesterase 4A (Homo sapiens) (UniProt P27815); assay: Inhibition of N-terminal GST-tagged full length recombinant human PDE4A1A expressed in Baculovirus infected Sf9 insect cells at 8 uM using FAM-cAMP as substrate after 1 hr by fluorescence polarization assay relative to control
[13] = molecular target: Dual specificity calcium/calmodulin-dependent 3',5'-cyclic nucleotide phosphodiesterase 1A (Homo sapiens) (UniProt P54750); assay: Inhibition of N-terminal GST-tagged full length recombinant human PDE1A expressed in Baculovirus infected Sf9 insect cells at 30 uM using FAM-cAMP as substrate after 1 hr by fluorescence polarization assay relative to control
[14] = molecular target: cGMP-dependent 3',5'-cyclic phosphodiesterase (Homo sapiens) (UniProt O00408); assay: Inhibition of N-terminal FLAG-tagged human PDE2A1 (2 to 941 residues) expressed in Baculovirus infected Sf9 insect cells at 30 uM using FAM-cAMP as substrate after 1 hr by fluorescence polarization assay relative to control
[15] = molecular target: cGMP-inhibited 3',5'-cyclic phosphodiesterase 3B (Homo sapiens) (UniProt Q13370); assay: Inhibition of N-terminal GST-tagged recombinant human PDE3B (592 end residues) expressed in Baculovirus infected Sf9 insect cells at 30 uM using FAM-cAMP as substrate after 1 hr by fluorescence polarization assay relative to control

Sequence of cGMP-dependent 3',5'-cyclic phosphodiesterase (Homo sapiens) (O00408 whole entry, the tested form may be a part): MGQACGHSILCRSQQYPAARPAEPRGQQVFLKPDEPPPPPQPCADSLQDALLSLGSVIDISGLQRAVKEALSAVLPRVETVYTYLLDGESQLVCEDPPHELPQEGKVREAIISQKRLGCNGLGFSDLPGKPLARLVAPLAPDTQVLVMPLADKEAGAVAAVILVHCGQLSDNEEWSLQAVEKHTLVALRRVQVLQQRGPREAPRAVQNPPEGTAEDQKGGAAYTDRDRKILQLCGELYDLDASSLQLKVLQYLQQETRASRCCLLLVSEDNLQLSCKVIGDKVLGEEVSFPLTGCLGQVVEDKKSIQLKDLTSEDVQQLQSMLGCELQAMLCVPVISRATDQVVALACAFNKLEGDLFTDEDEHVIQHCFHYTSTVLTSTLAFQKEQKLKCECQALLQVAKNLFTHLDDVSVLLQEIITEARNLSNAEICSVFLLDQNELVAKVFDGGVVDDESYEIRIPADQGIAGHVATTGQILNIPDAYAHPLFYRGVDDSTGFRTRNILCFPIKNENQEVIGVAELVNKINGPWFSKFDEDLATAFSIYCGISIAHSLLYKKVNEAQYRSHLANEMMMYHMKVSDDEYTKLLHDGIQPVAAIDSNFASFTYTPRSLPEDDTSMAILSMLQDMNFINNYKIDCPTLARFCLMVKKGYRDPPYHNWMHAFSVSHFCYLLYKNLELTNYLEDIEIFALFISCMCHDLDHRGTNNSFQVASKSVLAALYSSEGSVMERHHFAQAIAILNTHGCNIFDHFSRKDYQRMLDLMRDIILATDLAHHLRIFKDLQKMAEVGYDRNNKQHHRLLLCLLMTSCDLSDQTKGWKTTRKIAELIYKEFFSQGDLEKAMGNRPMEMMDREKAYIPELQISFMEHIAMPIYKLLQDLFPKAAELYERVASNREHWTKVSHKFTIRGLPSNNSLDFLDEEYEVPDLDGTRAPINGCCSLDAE
Sequence of Dual specificity calcium/calmodulin-dependent 3',5'-cyclic nucleotide phosphodiesterase 1A (Homo sapiens) (P54750 whole entry, the tested form may be a part): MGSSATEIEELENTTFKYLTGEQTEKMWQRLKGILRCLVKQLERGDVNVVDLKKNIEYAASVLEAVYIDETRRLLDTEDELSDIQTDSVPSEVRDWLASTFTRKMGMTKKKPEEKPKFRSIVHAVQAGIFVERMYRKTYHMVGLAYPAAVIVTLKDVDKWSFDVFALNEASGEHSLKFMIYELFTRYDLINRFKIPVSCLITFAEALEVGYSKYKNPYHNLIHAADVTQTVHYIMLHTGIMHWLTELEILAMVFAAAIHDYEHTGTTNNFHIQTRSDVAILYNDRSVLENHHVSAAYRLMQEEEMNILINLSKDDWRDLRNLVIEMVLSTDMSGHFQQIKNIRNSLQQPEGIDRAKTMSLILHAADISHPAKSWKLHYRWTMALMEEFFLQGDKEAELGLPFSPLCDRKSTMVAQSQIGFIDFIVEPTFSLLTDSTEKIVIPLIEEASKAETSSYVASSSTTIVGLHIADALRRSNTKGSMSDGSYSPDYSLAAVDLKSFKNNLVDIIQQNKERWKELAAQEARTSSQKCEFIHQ
Sequence of 3',5'-cyclic-AMP phosphodiesterase 4A (Homo sapiens) (P27815 whole entry): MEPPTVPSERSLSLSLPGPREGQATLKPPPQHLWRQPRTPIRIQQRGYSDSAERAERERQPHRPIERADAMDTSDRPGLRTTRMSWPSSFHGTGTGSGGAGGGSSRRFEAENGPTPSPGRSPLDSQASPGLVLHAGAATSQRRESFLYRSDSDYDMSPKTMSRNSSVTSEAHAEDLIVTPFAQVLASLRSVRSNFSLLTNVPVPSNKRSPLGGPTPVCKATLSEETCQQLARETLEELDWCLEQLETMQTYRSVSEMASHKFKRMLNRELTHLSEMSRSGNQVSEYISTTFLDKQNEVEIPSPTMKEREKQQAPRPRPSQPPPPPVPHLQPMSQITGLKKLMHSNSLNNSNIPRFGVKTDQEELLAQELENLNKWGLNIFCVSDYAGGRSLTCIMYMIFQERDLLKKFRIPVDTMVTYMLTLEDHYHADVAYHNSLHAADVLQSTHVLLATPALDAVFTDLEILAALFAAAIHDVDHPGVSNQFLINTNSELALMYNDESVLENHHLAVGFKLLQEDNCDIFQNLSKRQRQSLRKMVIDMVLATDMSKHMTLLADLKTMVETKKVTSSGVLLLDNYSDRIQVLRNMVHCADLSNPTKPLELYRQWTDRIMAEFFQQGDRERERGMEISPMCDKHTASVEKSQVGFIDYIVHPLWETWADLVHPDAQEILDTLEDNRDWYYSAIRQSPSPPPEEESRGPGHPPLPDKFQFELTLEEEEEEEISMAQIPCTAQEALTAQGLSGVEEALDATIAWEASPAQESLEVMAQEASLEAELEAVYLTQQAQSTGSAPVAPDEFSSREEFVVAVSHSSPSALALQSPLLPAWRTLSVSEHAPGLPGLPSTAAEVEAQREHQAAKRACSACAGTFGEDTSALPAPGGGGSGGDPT
Sequence of cGMP-inhibited 3',5'-cyclic phosphodiesterase 3B (Homo sapiens) (Q13370 whole entry, looked up, the tested form may be a part): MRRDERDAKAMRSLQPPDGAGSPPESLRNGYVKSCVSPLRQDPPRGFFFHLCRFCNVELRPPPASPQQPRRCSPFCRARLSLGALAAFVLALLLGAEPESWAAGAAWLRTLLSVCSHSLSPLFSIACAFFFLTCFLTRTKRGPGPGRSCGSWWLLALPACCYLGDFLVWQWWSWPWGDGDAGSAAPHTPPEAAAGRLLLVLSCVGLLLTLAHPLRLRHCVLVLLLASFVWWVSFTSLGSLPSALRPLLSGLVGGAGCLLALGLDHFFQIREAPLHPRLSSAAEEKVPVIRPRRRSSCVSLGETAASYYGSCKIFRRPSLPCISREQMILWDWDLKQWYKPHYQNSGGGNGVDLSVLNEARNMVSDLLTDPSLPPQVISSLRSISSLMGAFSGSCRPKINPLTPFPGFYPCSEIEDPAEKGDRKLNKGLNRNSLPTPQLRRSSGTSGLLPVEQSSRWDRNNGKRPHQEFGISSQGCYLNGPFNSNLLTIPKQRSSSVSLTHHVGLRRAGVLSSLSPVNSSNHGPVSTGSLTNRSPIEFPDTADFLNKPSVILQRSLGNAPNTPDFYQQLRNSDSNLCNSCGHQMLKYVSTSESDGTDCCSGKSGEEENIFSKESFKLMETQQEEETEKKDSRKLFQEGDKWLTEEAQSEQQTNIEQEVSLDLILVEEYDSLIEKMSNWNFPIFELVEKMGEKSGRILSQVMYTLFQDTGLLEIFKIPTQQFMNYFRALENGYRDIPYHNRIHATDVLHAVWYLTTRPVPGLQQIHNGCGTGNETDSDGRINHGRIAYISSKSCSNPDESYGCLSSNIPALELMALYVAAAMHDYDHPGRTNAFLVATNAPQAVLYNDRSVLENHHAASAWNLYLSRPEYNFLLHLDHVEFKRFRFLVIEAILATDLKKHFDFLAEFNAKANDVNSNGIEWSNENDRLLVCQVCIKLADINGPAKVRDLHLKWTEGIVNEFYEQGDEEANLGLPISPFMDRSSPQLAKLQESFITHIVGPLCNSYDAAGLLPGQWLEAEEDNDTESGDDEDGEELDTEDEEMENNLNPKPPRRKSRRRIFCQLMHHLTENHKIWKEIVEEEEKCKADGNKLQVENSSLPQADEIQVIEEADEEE
Sequence of Cone cGMP-specific 3',5'-cyclic phosphodiesterase subunit alpha' (P51160 whole entry): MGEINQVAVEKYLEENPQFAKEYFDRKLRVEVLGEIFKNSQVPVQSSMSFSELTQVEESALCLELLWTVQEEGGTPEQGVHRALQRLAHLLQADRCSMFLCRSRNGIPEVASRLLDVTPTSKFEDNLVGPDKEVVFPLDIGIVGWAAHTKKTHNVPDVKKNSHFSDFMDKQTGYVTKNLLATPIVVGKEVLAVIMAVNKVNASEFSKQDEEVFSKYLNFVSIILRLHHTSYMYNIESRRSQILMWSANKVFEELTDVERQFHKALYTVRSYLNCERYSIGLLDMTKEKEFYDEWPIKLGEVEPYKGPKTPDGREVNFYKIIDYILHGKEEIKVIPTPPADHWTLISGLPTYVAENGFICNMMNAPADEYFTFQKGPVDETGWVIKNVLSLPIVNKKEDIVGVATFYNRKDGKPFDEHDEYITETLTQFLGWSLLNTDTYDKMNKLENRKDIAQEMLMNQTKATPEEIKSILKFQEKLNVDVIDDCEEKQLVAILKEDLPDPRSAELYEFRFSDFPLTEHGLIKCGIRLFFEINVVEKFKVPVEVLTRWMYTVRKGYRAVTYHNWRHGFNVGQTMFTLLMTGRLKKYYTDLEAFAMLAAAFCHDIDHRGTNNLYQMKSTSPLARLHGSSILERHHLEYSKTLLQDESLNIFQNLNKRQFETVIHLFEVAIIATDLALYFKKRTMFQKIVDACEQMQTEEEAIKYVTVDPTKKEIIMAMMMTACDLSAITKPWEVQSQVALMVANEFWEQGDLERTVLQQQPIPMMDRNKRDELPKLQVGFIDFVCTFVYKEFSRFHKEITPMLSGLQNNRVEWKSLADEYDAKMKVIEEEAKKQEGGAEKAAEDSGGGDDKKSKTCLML

`CCCc1nn(C)c2c(=O)[nH]c(-c3cc(S(=O)(=O)N4CCN(C)CC4)ccc3OCC)nc12` gave an ED50 (Oryctolagus cuniculus) of 0.0143 mg/kg.

Work on `CCc1ccc(C2c3[nH]c4ccccc4c(=O)c3CN2c2ncc(-c3cccnc3F)cn2)s1` (centres undefined) yielded an IC50 [1] of 0.82 nM.

For `CCc1ccc(C2c3[nH]c4ccccc4c(=O)c3CN2c2ncc(-c3ccccn3)cn2)s1` (racemic), the inhibition [2] was 7%, the inhibition [3] was 2.5% and the Ratio IC50 (Homo sapiens [4]) was over 10000. It also gave a Ratio IC50 (Homo sapiens [5]) of over 2500, an Activity (Thoracic aorta) of over 90% and a Ratio IC50 (Homo sapiens [6]) of 8. For the same molecule, the Ratio IC50 (Homo sapiens [7]) was over 10000, the Ratio IC50 (Homo sapiens [8]) was over 10000 and the IC50 [1] was 0.6 nM. For the same molecule, the inhibition [9] was 2.5%, the inhibition [10] was 3% and the IC50 [11] was 4.8 nM.

`CCc1ccc(C2c3[nH]c4ccccc4c(=O)c3CN2c2ncccn2)o1` (centres undefined) gave an inhibition [12] of 11%, an inhibition [13] of 3.5% and a Ratio IC50 (Homo sapiens [4]) of over 10000. It also gave an inhibition [14] of 33%, a Ratio IC50 (Homo sapiens [5]) of over 2500 and an inhibition [15] of 3.5%. For the same molecule, the Ratio IC50 (Homo sapiens [6]) was 2, the Ratio IC50 (Homo sapiens [7]) was over 10000 and the Ratio IC50 (Homo sapiens [8]) was over 10000. The IC50 [1] was 3.14 nM and the IC50 [11] was 6.2 nM.

`CCc1ccc(C2c3[nH]c4ccccc4c(=O)c3CN2c2ncc(-c3ccncc3)cn2)s1` (centres undefined) showed an IC50 [1] of 0.6 nM.

For `CCc1ccc(C2c3[nH]c4ccccc4c(=O)c3CN2c2ncc(Br)cn2)s1` (centres undefined), the IC50 [1] was 3.28 nM.

For `CCc1ccc(C2c3[nH]c4ccccc4c(=O)c3CN2c2ncc(-c3cccnc3)cn2)s1` (centres undefined), the IC50 [1] was 0.67 nM.

For `CCc1ccc(C2c3[nH]c4ccccc4c(=O)c3CN2c2ncc(-c3ccc(OC)cc3)cn2)s1` (centres undefined), the IC50 [1] was 6.45 nM.
